This is an account of results in paper PMC10412738 (Cell reports, 2023).

Data set [1] relates to Y79 cells. Nature of the data set: Cell proliferation. The class given is cell-based. Conditions: for growth arrest following SFRP2 silencing, Wnt inhibitors: 1 μM, SFRP2 siRNA. In short, it runs like this: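 SFRP2 or control siRNA transfected with Lipofectamine RNAiMAX, then cells given recombinant human SFRP2 at 250 ng/mL or left untreated. Proliferation tracked by IncuCyte live-cell imaging. RB383 were grown in IMDM with 10% FBS, 10 μg/mL insulin and 55 μM β-mercaptoethanol; Y79 in RPMI-1640 with 10% FBS.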

Data set [2] relates to phosphorylated CREB (phospho-serine 133) in RB383 cells. Nature of the data set: Phosphorylated CREB by immunoblotting, RB383. The format is cell-based. The following applies: for phosphorylated CREB induction: RB383 cells, 1 μg/mL, immunoblotting. On the technique in general: A western blot detects proteins with antibodies after separation by electrophoresis.
Data set [3] concerns NOS2 RNA in RB383 cells. Nature of the data set: NOS2 RNA by qRT-PCR, RB383. The class given is cell-based. The following applies: n = 3; for NOS2 RNA induction following SFRP2 silencing: 12 h; for NOS2 RNA induction: RB383 cells, 1 μg/mL, qRT-PCR. A general note: Quantitative PCR measures a nucleic acid by following its amplification.
For data set [4], the system named is NO production in RB383 cells. As to the kind of experiment: NO production, nitrate/nitrite colorimetric assay, RB383. The format is cell-based. Conditions: n = 3; for NO production following SFRP2 silencing: CM, 12 h; for NO production: RB383 cells, 1 μg/mL, NO in the CM. In a few lines: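 Test peptides (12-mer SFRP2 binders from phage display) added to RB383 at 1 μg/mL. At the indicated time points, NO in the conditioned medium was measured by nitrite/nitrate colorimetric assay; n = 3.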

In data set [5] the test system is RB383 cells. Nature of the data set: Cell proliferation. The format is cell-based. Conditions: for inhibition of proliferation: RB383 cells, 1 μg/mL, IncuCyte.
In data set [6] the test system is retinoblastoma cells. Nature of the data set: Rescue of growth inhibition following SFRP2 silencing. The class given is cell-based. Conditions: SFRP2 siRNA. In short, it runs like this:
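Retinoblastoma cell lines transfected with SFRP2 or control siRNA (RNAiMAX), then exposed to 5 μM NS-2028 (sGC inhibitor) or 2.5 μM KT5823 (PKG inhibitor), or left untreated. Proliferation measured by IncuCyte live-cell imaging.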

The subject of data set [7] is p21 in RB383 cells. Nature of the data set: p21 induction following SFRP2 silencing, immunoblotting, RB383. The class given is cell-based. Conditions: 1 μM carboxy-PTIO, 5 μM NS-2028, or 2.5 μM KT5823. In short, it runs like this: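 In RB383 cells transfected with SFRP2 or control siRNA, treatment was none, 1 μM carboxy-PTIO, 5 μM NS-2028 or 2.5 μM KT5823. p21 protein was then assessed by SDS-PAGE immunoblotting of whole-cell lysate.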

Data set [8] concerns NO production in Y79 cells. Nature of the data set: NO production, nitrate/nitrite colorimetric assay, Y79. The class given is cell-based. The following applies: 2 μM, CM and cell lysate, n = 3. In a few lines: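 Y79 retinoblastoma cells were exposed to a small-molecule SFRP inhibitor at 2 μM. At the indicated times, NO production was measured in conditioned medium and in cell lysate by nitrite/nitrate colorimetric assay. n = 3; data given as mean ± SEM.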

The test system of data set [9] is SFRP1. The following applies: cited from earlier work.
The subject of data set [10] is SFRP2 RNA in retinoblastoma cells. As to the kind of experiment: SFRP2 RNA silencing in retinoblastoma. The class given is cell-based. The following applies: n = 3.
Data set [11] has as its system ARPE-19 retinal pigment epithelial cells. As to the kind of experiment: Cell proliferation. The format is cell-based, human. The following applies: 1 μg/mL, IncuCyte.
Data set [12] concerns the target Recombinant human CXADR protein (3336-CX-050, R&D Systems) (human) (UniProt P78310). As to the kind of experiment: MST.
Data set [13] deals with CXADR. As to the kind of experiment: Co-immunoprecipitation of SFRP2 with endogenous CXADR in 293T cells. The format is binding. The following applies: C-terminally FLAG-tagged SFRP2, 293T cells. In a few lines:
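FLAG-tagged constructs (C-terminally FLAG-tagged SFRP2 in pcDNA3) were transfected by calcium phosphate co-precipitation into 293T cells grown in DMEM with 10% fetal bovine serum. Anti-FLAG immunoprecipitation was followed by SDS-PAGE and anti-CXADR immunoblotting for endogenous CXADR.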

The test system of data set [14] is Y79 cells. Nature of the data set: Ligand-binding assay of SFRP2-FLAG to Y79 cells. The following applies: anti-FLAG immunoblotting after washing. In a few lines:
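C-terminally FLAG-tagged SFRP2 was secreted from transfected 293T cells. It was incubated with Y79 cells previously transfected (Lipofectamine RNAiMAX) with CXADR siRNA or control siRNA. Cells were washed to remove unbound protein and lysed. Whole-cell lysate went to SDS-PAGE and anti-FLAG immunoblotting. CXADR knockdown was confirmed by immunoblotting.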

The target of data set [15] is recombinant CXADR. Nature of the data set: Microscale thermophoresis of SFRP2-CXADR interaction. The class given is binding, human. The following applies: read-out: KD of SFRP2-CXADR interaction, labeled CXADR, PBS/0.005% Tween 20, 30-min incubation at room temperature, Monolith NT.115. In a few lines: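 Recombinant human CXADR was fluorescently labelled with the RED-NHS second-generation dye kit. It was mixed with recombinant human SFRP2, incubated, and loaded into capillary chips. KD was derived from microscale thermophoresis affinity analysis.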
For orientation: MST reads how a fluorescent partner responds to local heating, with and without ligand.

In data set [16] the test system is NO production in CXADR-overexpressing Y79 cells. Nature of the data set: NO production in CXADR-overexpressing Y79 cells. The format is cell-based. Conditions: 250 ng/mL recombinant SFRP2, n = 3.
For data set [17], the system named is CXADR-overexpressing Y79 cells. Nature of the data set: Cell proliferation of CXADR-overexpressing Y79 cells. The format is cell-based. Conditions: 250 ng/mL recombinant SFRP2. In short, it runs like this: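 Y79 cells were infected with pCDH1-puro lentivirus (made in 293T) carrying CXADR cDNA or empty vector, then selected in 5 μg/mL puromycin for 48 h. Expression was checked by anti-CXADR immunoblot. Cells were treated with recombinant SFRP2 at 250 ng/mL or left untreated, and proliferation was monitored by IncuCyte.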

For `CC(=O)N[C@@H](C(=O)O)C(C)(C)SN=O` (racemic) [SNAP], in data set [1] (concentrations in figure, IncuCyte), the “retinoblastoma growth, NO donor” value is listed as “inhibited retinoblastoma growth in a dose-dependent manner”.

On to `O=S(=O)(NCCNC/C=C/c1ccc(Br)cc1)c1cccc2cnccc12` [H89], for which, in data set [2] (RB383, 5 μM H89, SFRP2 siRNA, 48 h), the “CREB phosphorylation following SFRP2 silencing” value is reported as “abolished CREB phosphorylation”. The “NOS2 RNA induction following SFRP2 silencing” value in data set [3] (RB383, 5 μM H89, SFRP2 siRNA) is listed as “abolished”. The “NO production following SFRP2 silencing” value in [4] (RB383, 5 μM H89, SFRP2 siRNA) is recorded as “abolished”. Also, in data set [5] (RB383, 5 μM H89, SFRP2 siRNA), the “growth inhibition following SFRP2 silencing” value is on record as “abolished”.

For `O=C(CSc1nc2c(c(=O)n1-c1ccccc1)SCC2)Nc1ccc(-c2ccccc2)cn1` [IWP-L6], the “growth arrest following SFRP2 silencing, Wnt inhibitors” value in data set [1] is reported as “did not rescue the growth arrest of retinoblastoma cells following SFRP2 silencing”.

Turning to `COC(=O)[C@@]1(OC)C[C@H]2O[C@]1(C)n1c3ccccc3c3c4c(c5c6ccccc6n2c5c31)C(=O)N(C)C4` [KT5823], the “growth inhibition following SFRP2 silencing (rescue), PKG inhibitor” value in [6] (2.5 μM) is reported as “abolished”. Moreover, in data set [7], the “p21 induction following SFRP2 silencing” value is given as “abolished”.

Take `[H]/N=C(/NC)NCCC[C@H](N)C(=O)O` [L-NMMA]: the “growth inhibition following SFRP2 silencing (rescue), pan-NOS inhibitor” value in data set [6] (concentrations in figure) is “abolished growth inhibition following SFRP2 silencing”.

Take `Nc1ncc2c(n1)CC(c1ccco1)CC2=O` (stereo not drawn) [NKY80]: the “NOS2 RNA induction following SFRP2 silencing” value in data set [3] (RB383, 1 μM NKY80, SFRP2 siRNA) was “abolished NOS2 induction”. The “NO production following SFRP2 silencing” value in data set [4] (RB383, 1 μM NKY80, SFRP2 siRNA) is “abolished”. Also, the “growth inhibition following SFRP2 silencing” value in [5] (RB383, 1 μM NKY80, SFRP2 siRNA) is “abolished”.

Regarding `O=c1onc2n1-c1cc(Br)ccc1OC2` [NS-2028], in data set [6] (5 μM), the “growth inhibition following SFRP2 silencing (rescue), sGC inhibitor” value is listed as “abolished”. Moreover, in data set [7], the “p21 induction following SFRP2 silencing” value is reported as “abolished”.

As to `O=S(=O)(NC1CCNCC1)c1cc(S(=O)(=O)c2ccccc2)ccc1C(F)(F)F` [WAY-316606], in data set [8], the NO generation entry is listed as “rapidly induces NO generation in retinoblastoma cells”. In data set [1] (dose range in figure, IncuCyte), the inhibition of proliferation entry was “efficiently inhibited retinoblastoma cell proliferation in a dose-dependent manner”. Further, the “inhibition of SFRP1” value in [9] was “potent inhibitor of SFRP1”.

In the case of `Oc1nc(-c2ccc(C(F)(F)F)cc2)nc2c1CSCC2` [XAV939], the “growth arrest following SFRP2 silencing, Wnt inhibitors” value in data set [1] is on record as “did not rescue the growth arrest of retinoblastoma cells following SFRP2 silencing”.

Turning to `CC1(C)N([O])C(c2ccc(C(=O)O)cc2)=[N+]([O-])C1(C)C` [carboxy-PTIO], in data set [6] (1 μM, all five retinoblastoma cell lines), the “growth inhibition following SFRP2 silencing (rescue), NO scavenger” value is reported as “completely abolished SFRP2 silencing-induced growth inhibition in all five retinoblastoma cell lines”. The “p21 induction following SFRP2 silencing” value in [7] is given as “abolished”. Also, the “effect on SFRP2 silencing” value in [10] was “did not affect SFRP2 silencing”.

Turning to HGWASLLNYSWY [peptide II], the “phosphorylated CREB induction” value in data set [2] is “rapidly induced phosphorylated CREB”. In addition, the “NOS2 RNA induction” value in data set [3] is given as “rapidly induced”. For the same molecule, the NO production entry in [4] is reported as “rapidly induced”. The inhibition of proliferation result is “strongly inhibited proliferation of retinoblastoma cells” in data set [5] and “strongly inhibited proliferation of retinoblastoma cells” in data set [1] (1 μg/mL, IncuCyte). In data set [11], the “growth of ARPE-19 cells” value is listed as “do not inhibit the growth of retinal pigment epithelial cells”.

With HNPFTFFGPMFY [peptide I], the “phosphorylated CREB induction” value in data set [2] is “rapidly induced phosphorylated CREB”. For the same molecule, the “NOS2 RNA induction” value in data set [3] is recorded as “rapidly induced”. For the same molecule, in [4], the NO production entry is “rapidly induced”. The inhibition of proliferation entry in data set [5] is “strongly inhibited proliferation of retinoblastoma cells”; in [1] (1 μg/mL, IncuCyte), “strongly inhibited proliferation of retinoblastoma cells”. Besides, in [11], the “growth of ARPE-19 cells” value was “do not inhibit the growth of retinal pigment epithelial cells”.

B1: Recombinant human SFRP2 protein (6838-FR-025, R&D Systems) (ligand)
chain: LFLFGQPDFSYKRSNCKPIPANLQLCHGIEYQNMRLPNLLGHETMKEVLEQAGAWIPLVMKQCHPDTKKFLCSLFAPVCLDDLDETIQPCHSLCVQVKDRCAPVMSAFGFPWPDMLECDRFPQDNDLCIPLASSDHLLPATEEAPKVCEACKNKNDDDNDIMETLCKNDFALKIKVKEITYINRDTKIILETKSKTIYKLNGVSERDLKKSVLWLKDSLQCTCEEMNDINAPYLVMGQKQGGELVITSVKRWQKGQREFKRISRSIRKLQC
For the molecule B1, the Kd in [12] stood at 11.9 nM.

B2: SFRP2-FLAG: C-terminally FLAG-tagged SFRP2 produced by transfection in 293T cells (protein)
chain: LFLFGQPDFSYKRSNCKPIPANLQLCHGIEYQNMRLPNLLGHETMKEVLEQAGAWIPLVMKQCHPDTKKFLCSLFAPVCLDDLDETIQPCHSLCVQVKDRCAPVMSAFGFPWPDMLECDRFPQDNDLCIPLASSDHLLPATEEAPKVCEACKNKNDDDNDIMETLCKNDFALKIKVKEITYINRDTKIILETKSKTIYKLNGVSERDLKKSVLWLKDSLQCTCEEMNDINAPYLVMGQKQGGELVITSVKRWQKGQREFKRISRSIRKLQC
modifications: left off: FLAG, C-terminal, kept
Consider B2, for which the “co-immunoprecipitation with CXADR” value in data set [13] is “specifically co-immunoprecipitated with CXADR”. Further, the “SFRP2-FLAG binding to Y79 cells” value in data set [14] is “bound to Y79 cells, and this binding was abolished by siRNA-mediated silencing of CXADR”.

B3: recombinant SFRP2: Recombinant human SFRP2 protein (R&D Systems) (protein)
chain: LFLFGQPDFSYKRSNCKPIPANLQLCHGIEYQNMRLPNLLGHETMKEVLEQAGAWIPLVMKQCHPDTKKFLCSLFAPVCLDDLDETIQPCHSLCVQVKDRCAPVMSAFGFPWPDMLECDRFPQDNDLCIPLASSDHLLPATEEAPKVCEACKNKNDDDNDIMETLCKNDFALKIKVKEITYINRDTKIILETKSKTIYKLNGVSERDLKKSVLWLKDSLQCTCEEMNDINAPYLVMGQKQGGELVITSVKRWQKGQREFKRISRSIRKLQC
modifications: left off: FLAG, C-terminal, kept
Take B3: the Kd in data set [15] is 11.9 nM. Moreover, the “NO generation in CXADR-overexpressing cells” value in [16] is recorded as “rapidly abolished”. The “proliferation of CXADR-overexpressing cells” value in [17] is reported as “rescue of proliferation”.
